For orientation: Emax means the maximal effect, on the per cent scale that the assay sets. One may read the pKb as the Kb on a negative log10 scale, so that one unit is a factor of ten.

Consider 26 molecules from ChEMBL document CHEMBL5620424, “Design, synthesis and evaluation of novel 2-phenyl-3-(1H-pyrazol-4-yl)pyridine positive allosteric modulators for the M4 mAChR” (Eur J Med Chem, 2023).

Assay [1] concerns the target T1, Muscarinic acetylcholine receptor M4 (Homo sapiens) (UniProt P08173).
T1 sequence (whole entry): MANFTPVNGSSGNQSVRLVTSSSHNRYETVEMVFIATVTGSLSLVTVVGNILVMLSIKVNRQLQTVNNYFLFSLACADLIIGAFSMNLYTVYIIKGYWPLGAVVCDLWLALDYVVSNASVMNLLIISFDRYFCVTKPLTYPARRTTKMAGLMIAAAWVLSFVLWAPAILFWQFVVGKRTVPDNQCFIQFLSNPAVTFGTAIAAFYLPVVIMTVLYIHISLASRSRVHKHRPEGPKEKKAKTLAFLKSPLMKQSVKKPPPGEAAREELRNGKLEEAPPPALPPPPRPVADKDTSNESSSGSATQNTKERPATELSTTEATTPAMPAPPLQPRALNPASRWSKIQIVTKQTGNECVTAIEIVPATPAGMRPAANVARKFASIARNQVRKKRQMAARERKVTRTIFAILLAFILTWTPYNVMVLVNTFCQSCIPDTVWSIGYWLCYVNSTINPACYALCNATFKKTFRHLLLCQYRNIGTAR
Description: Positive allosteric modulation at Rluc-tagged human M4 mAChR expressed in Flp-In-CHO cells co-expressing eYFP-tagged beta-arrestin 2 assessed as ACh-mediated beta-arrestin 2 recruitment co-operativity (log alpha beta) incubated for 5 mins by luminometry. The format is cell-based. Conditions: filed as positive allosteric modulator. The gist of the method:
(§1)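 FlpInCHO cells co-transfected with human M4-Rluc8 (20 ng/well) and β-arrestin-2-eYFP (80 ng/well) using PEI, assayed after 48 h. Coelenterazine h (5 μM) preincubated 5 min, then ACh plus modulator ranges for 5 min at 37 °C; BRET at 475/535 nm. Fit to simplified operational model with slope 1 and KB fixed from binding. 4–5 experiments in duplicate.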
(Activated receptors often draw arrestin, which recruitment assays turn into a signal.)

For assay [2], the target named is T1, Muscarinic acetylcholine receptor M4 (Homo sapiens). Description: Positive allosteric modulation at human M4 mAChR expressed in Flp-In-CHO cells co-expressing CAMYEL biosensor assessed as ACh-mediated cAMP signalling co-operativity (log alpha beta) incubated for 5 mins by BRET assay. The format is functional, cell-based. Conditions: filed as positive allosteric modulator. The gist of the method:
(§2)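 CAMYEL-transfected FlpInCHO-hM4 cells (48 h post-transfection) given ACh and modulator concentration ranges in full interaction design, 5 min at 37 °C; BRET read with coelenterazine h. Fit to complete operational model of allosterism and agonism with ACh KA and modulator KB fixed from binding assays. Gives log τB and log αβ. 4–5 experiments in duplicate.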

For assay [3] the target is unchanged. Description: Displacement of 3[H]-NMS from human M4 mAChR expressed in Flp-In-CHO cells assessed as binding co-operativity (log alpha) incubated for 6 hrs in presence of ACh by microbeta2 plate reader assay. The format is cell-based. Conditions: filed as positive allosteric modulator. In a few lines: (§3)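 Intact FlpInCHO-hM4 cells, 20,000/well grown overnight, in HBSS pH 7.4 with [3H]-NMS 0.5 nM, ACh (0.01 μM–10 mM) and modulator (0.1–10 μM), shaken 6 h at room temperature. Washed with ice-cold 0.9% NaCl, then scintillation counting. Nonspecific binding defined with 10 μM atropine. pKB and log α(ACh) from global fit to allosteric ternary complex model, with log α′(NMS) fixed at –3 under strong negative cooperativity. 4–5 experiments in duplicate.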

For assay [4] the target is unchanged. Description: […] human M4 mAChR expressed in Flp-In-CHO cells co-expressing CAMYEL biosensor assessed as change in baseline response at 10 uM incubated for 5 mins by BRET assay relative to control. The format is cell-based. In a few lines:
(§4)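 FlpInCHO cells stably expressing human M4 mAChR, transiently transfected with CAMYEL cAMP BRET biosensor (60 ng/well, PEI), assayed 48 h later in HBSS pH 7.4. Full ACh concentration-response curve alone or with modulator at 1 or 10 μM, co-added with coelenterazine h (5 μM), 5 min, 37 °C. Three-parameter logistic fit; ACh curve values subtracted from ACh+modulator values. Δbaseline and ΔEmax given as % of maximal ACh response without modulator. 4 experiments in duplicate, SEM pooled.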
A general note: In BRET a luciferase serves as donor, and the signal depends on an acceptor being close.

The target is the same in assay [5]. Description: Positive allosteric modulation at human M4 mAChR expressed in Flp-In-CHO cells co-expressing CAMYEL biosensor assessed as efficacy of ACh-mediated cAMP signalling (log tau B) incubated for 5 mins by BRET assay. Format: functional, cell-based. Conditions: filed as positive allosteric modulator. The gist of the method: as §2
For assay [6] the target is unchanged. Kind of assay: Positive allosteric modulation at human M4 mAChR expressed in Flp-In-CHO cells co-expressing CAMYEL biosensor assessed as change in maximum ACh-mediated response at 10 uM incubated for 5 mins by BRET assay relative to control. The format is cell-based. The gist of the method:
as §4

The target is the same in assay [7]. Description: Positive allosteric modulation at human M4 mAChR expressed in Flp-In-CHO cells co-expressing CAMYEL biosensor assessed as change in ACh-mediated response incubated for 5 mins by BRET assay. Conditions: filed as positive allosteric modulator. Format: cell-based. In a few lines: as §4
For assay [8] the target is unchanged. Description: Positive allosteric modulation at Rluc-tagged human M4 mAChR expressed in Flp-In-CHO cells co-expressing eYFP-tagged beta-arrestin 2 assessed as efficacy of ACh-mediated beta-arrestin 2 recruitment (log tau B) incubated for 5 mins by luminometry. Format: cell-based. Conditions: filed as positive allosteric modulator. In a few lines: as §1
Assay [9] shares this target. Kind of assay: Displacement of 3[H]-NMS from human M4 mAChR expressed in Flp-In-CHO cells assessed as binding constant incubated for 6 hrs by microbeta2 plate reader assay. The format is cell-based. The note with it: filed as positive allosteric modulator. In a few lines: as §3
[10] abbreviates: filed as positive allosteric modulator.

Turning to `CN1Cc2ccc(-c3nccnc3-c3cnn(CC4CCCC4)c3)cc2C1=O`, the log(activity) in assay [1] was 0.94; in assay [2], 1.81; in assay [3] it was 1.41; in assay [5] it was -0.74; in assay [8], 0.07. For the same molecule, the Activity in assay [4] (setting [10]) was 48.5%. In addition, the Emax in assay [6] was determined as 35.1%. Also, the deltapEC50 in assay [7] was -0.34. In assay [9], the pKb turned out to be 4.55.
On to `CNC(=O)c1cccc(-c2nc(C)ccc2-c2cnn(CC3CCCC3)c2)c1`, for which the Activity in assay [4] (setting [10]) stood at 78.2%. In assay [6] (setting [10]), the Emax stood at 61.3%. For the same molecule, the deltapEC50 in assay [7] was found to be 1.99.
In the same order, the values of `Cc1ccc(-c2cnn(CC3CCCC3)c2)c(-c2cccc(C(N)=O)c2)n1` are 77.3%, 65.6% and 1.33.
For the molecule `Cc1ccc(-c2cnn(CC3CCCC3)c2)c(-c2ccc3c(c2)NC(=O)C3)n1`, the Activity in assay [4] worked out at 18.6%. Besides, in assay [6], the Emax amounted to 39%. Further, the deltapEC50 in [7] is 1.24.
For the molecule `Cc1ccc(-c2cnn(CC3CCCC3)c2)c(-c2ccccc2)n1`, the log(activity) in [1] amounted to 1.87; in assay [2], 2.46; in assay [3], 1.98; in [5], 0.04; in [8], 0.87. Besides, the Activity in assay [4] was 32.1%. For the same molecule, the Emax in [6] was determined as 21.8%. Also, the deltapEC50 in assay [7] was 1.15. In addition, the pKb in [9] came out at 4.68.
On to `Cc1ccc(-c2cnn(CC3CC3)c2)c(-c2ccc3c(c2)C(=O)N(C)C3)n1`, for which the log(activity) was 1.29 in [1]; 2.22 in assay [2]; 1.95 in assay [3]; -0.54 in assay [5]; 0.64 in [8]. Further, in [4] (setting [10]), the Activity was determined as 102%. Also, in assay [6] (setting [10]), the Emax stood at 69.6%. In addition, the deltapEC50 in assay [7] was found to be 1.64. Moreover, in assay [9], the pKb came to 5.84.
For the molecule `Cc1ccc(-c2cnn(CC3CCCC3)c2)c(-c2ccc3c(c2)C(=O)NC3)n1`, the Activity in assay [4] (setting [10]) worked out at 89.7%. Moreover, the Emax in assay [6] (setting [10]) is 73.3%. Besides, the deltapEC50 in [7] amounted to 2.57.
As for `Cc1ccc(-c2cnn(CC3CCCC3)c2)c(-c2cccc(C(=O)N(C)C)c2)n1`, the log(activity) in assay [1] is 1.06; in [2] it was 2.03; in assay [3] it was 1.47; in assay [5] it was -0.58; in assay [8], -0.83. In assay [4], the Activity stood at 33.2%. Also, the Emax in assay [6] (setting [10]) stood at 97.7%. The deltapEC50 in [7] was determined as 0.25. Moreover, the pKb in assay [9] was found to be 4.49.
Take `CCCN1Cc2ccc(-c3nc(C)ccc3-c3cnn(CC4CCCC4)c3)cc2C1=O`: the Activity in [4] (setting [10]) came to 83.3%. In addition, the Emax in assay [6] (setting [10]) was found to be 50.5%. Also, the deltapEC50 in assay [7] stood at 2.11.
Consider `Cc1ccc(-c2cnn(CC3CCN(C(=O)OC(C)(C)C)CC3)c2)c(-c2ccc3c(c2)C(=O)N(C)C3)n1`, for which the Activity in assay [4] came to 5.53%. In addition, the Emax in assay [6] (setting [10]) is 52.5%. For the same molecule, in [7], the deltapEC50 stood at 0.6.
With `CN1Cc2ccc(-c3ccccc3-c3cnn(CC4CCCC4)c3)cc2C1=O`, the Activity in assay [4] was 6.49%. For the same molecule, the Emax in assay [6] turned out to be 25.6%. Also, the deltapEC50 in assay [7] is 0.63.
As for `Cc1ccc(-c2cnn(CC3CCCC3)c2)c(-c2ccc(N)cc2)n1`, the Activity in [4] (setting [10]) came out at 88.1%. Moreover, in assay [6] (setting [10]), the Emax turned out to be 80.6%. The deltapEC50 in assay [7] was 1.31.
Take `Cc1ccc(-c2cnn(CC3CCCCC3)c2)c(-c2ccc3c(c2)C(=O)N(C)C3)n1`: the log(activity) in assay [1] is 1.1; in assay [2], 2.01; in assay [3], 1.92; in assay [5] it was -0.88; in [8], 0.56. Also, the Activity in assay [4] (setting [10]) came out at 106%. Also, in assay [6] (setting [10]), the Emax came to 63.9%. Further, the deltapEC50 in assay [7] came to 0.73. The pKb in [9] was determined as 6.11.
With `CN1Cc2ccc(-c3cnccc3-c3cnn(CC4CCCC4)c3)cc2C1=O`, in assay [4] (setting [10]), the Activity was 47.2%. Further, the Emax in [6] (setting [10]) amounted to 56.8%. Moreover, the deltapEC50 in assay [7] was found to be 0.17.
In the case of `CC(=O)Nc1cccc(-c2nc(C)ccc2-c2cnn(CC3CCCC3)c2)c1`, the Activity in [4] (setting [10]) is 52.2%. The Emax in assay [6] (setting [10]) is 57.7%. The deltapEC50 in assay [7] is 1.63.
For `Cc1ccc(-c2ccc3c(c2)C(=O)N(C)C3)c(-c2cnn(CC3CCOCC3)c2)n1`, the Activity in assay [4] was 4.76%. The Emax in [6] was 3.58%. Besides, the deltapEC50 in assay [7] worked out at 0.58.
Regarding `CN1Cc2ccc(-c3ncccc3-c3cnn(CC4CCCC4)c3)cc2C1=O`, the log(activity) in assay [1] was 2.09; in assay [2], 2.47; in assay [3], 2.18; in [5], -0.81; in [8], 0.51. Moreover, in assay [4], the Activity came to 13%. The Emax in assay [6] (setting [10]) was determined as 41.6%. Also, the deltapEC50 in [7] is 0.88. In addition, the pKb in [9] was found to be 5.33.
For the molecule `Cc1ccc(-n2cc(CC3CCCC3)nn2)c(-c2ccc3c(c2)C(=O)N(C)C3)n1`, in assay [4], the Activity was 24.5%. The Emax in assay [6] was determined as 13.9%. Also, the deltapEC50 in assay [7] was found to be 1.06.
In the same order, the values of `Cc1ccc(-c2cnn(C)c2)c(-c2ccc3c(c2)C(=O)N(C)C3)n1` are 13.7%, 27% and 0.57.
`Cc1ccc(-c2cnn(CC3CCC3)c2)c(-c2ccc3c(c2)C(=O)N(C)C3)n1`: the Activity in [4] (setting [10]) was 124%. Also, in [6] (setting [10]), the Emax turned out to be 74%. In addition, in [7], the deltapEC50 amounted to 1.05.
Taken in the same sequence, the figures for `Cc1ccc(-c2cnn(CC(C)C)c2)c(-c2ccc3c(c2)C(=O)N(C)C3)n1` were 108%, 84.8% and 1.36.
Turning to `Cc1ccc(-c2cn(CC3CCCC3)nn2)c(-c2ccc3c(c2)C(=O)N(C)C3)n1`, in [4], the Activity is 20%. Moreover, in assay [6], the Emax stood at 11.8%. Moreover, in assay [7], the deltapEC50 was 1.07.
Turning to `Cc1ccc(-c2cnn(Cc3ccccc3)c2)c(-c2ccc3c(c2)C(=O)N(C)C3)n1`, the Activity in assay [4] (setting [10]) was found to be 77.1%. The Emax in assay [6] (setting [10]) was 63.8%. In assay [7], the deltapEC50 came out at 1.87.
In the same order, the values of `Cc1ccc(-c2cnn(CC3CCCC3)c2)c(-c2cccc(N)c2)n1` are 51.7%, 53.5% and 1.35.
Taken in the same sequence, the figures for `Cc1ccc(-c2cnn(CC3CCOCC3)c2)c(-c2ccc3c(c2)C(=O)N(C)C3)n1` were 86.7%, 47.1% and 1.16.
Taken in the same sequence, the figures for `CN1Cc2ccc(-c3ccncc3-c3cnn(CC4CCCC4)c3)cc2C1=O` were 90.6%, 66.6% and 1.49.
